Experimental data of several laboratories.
Each line is one published result; the experiments were not run side by side.
Cell line: RPMI-8226
Read-out: cell growth or viability

For `COc1ccc(C(=O)/C=C/c2c(F)cccc2Cl)cc1S(N)(=O)=O`, the inhibition was 110% (SRB; 10 µM).
`COc1cccc(Oc2ccccc2NC(=O)CNC(=O)c2cccc3ccccc23)c1` gave a GI50 of 955 nM (SRB; 48 h).
For `O=C(Nc1cccc(-c2nc(NC(P(=O)(O)O)P(=O)(O)O)c3ccsc3n2)c1)c1ccc(C(F)(F)F)cc1`, the EC50 was 710 nM (MTS; 72 h).
`Cc1cc(C)n(C(=S)[S][Au][PH](CCCCCC[PH]([Au][S]C(=S)n2nc(C)cc2C)(c2ccccc2)c2ccccc2)(c2ccccc2)c2ccccc2)n1` has a GI50 of 140 nM.
For `N[C@@H]1CCCN(c2c(/C=C3\SC(=O)NC3=O)cccc2-c2ccccc2)C1`, the GI50 was 2630 nM (thymidine uptake).
The GI50 of `C=CC(=O)N1CCC[C@@H](n2nc(-c3ccc(Oc4ccccc4)cc3)c3c(N)ncnc32)C1` is reported as over 10000 nM (48 h).
The IC50 of `CC(C)C[C@H](NC(=O)[C@H](Cc1ccccc1)NC(=O)c1cnccn1)B(O)O` is reported as 3.5 nM (ATP luminescence).
With `COc1ccc(C(=O)/C=C/c2ccc(Cl)c(Cl)c2)cc1S(N)(=O)=O` the inhibition was 107% (SRB; 10 µM).
With `COc1cc(Nc2nccc(-c3cnn4nc(OC)ccc34)n2)cc(C(F)(F)F)c1` the IC50 was 220 nM (ATP luminescence).
For `CCC[C@H](Nc1nc(-c2ccc(NC(=O)NCC)c(OC)c2)ncc1C)c1cccnc1`, the IC50 was 18.3 nM (fluorescence; 72 h).
`CC(C)C[C@H](NC(=O)[C@H](Cc1ccccc1)NC(=O)c1cnccn1)B(O)O` has an EC50 of 3.9 nM (ATP luminescence).
With `COc1ccc(C(=O)Nc2cccc(-c3nc(NC(P(=O)(O)O)P(=O)(O)O)c4ccsc4n3)c2)cc1F` the EC50 was 460 nM (MTS; 72 h).
With `CC[C@]1(O)C[C@H]2CN(CCc3c([nH]c4ccccc34)[C@@](C(=O)OC)(c3cc4c(cc3OC)N(C=O)[C@H]3[C@@](O)(C(=O)OC)[C@H](OC(C)=O)[C@]5(CC)C=CCN6CC[C@]43[C@@H]65)C2)C1` the IC50 was 17.9 nM (fluorescence; 72 h).
